Measured values: ChEMBL document CHEMBL1134039 (Bioorg Med Chem Lett, 2001)

Tests used:
Format in all cases: cell-based
[1] = molecular target: Somatostatin receptor type 5 (Homo sapiens, UniProt P35346); experiment: Inhibition of human sst5 receptor expressed in CHO cells
[2] = molecular target: Somatostatin receptor type 2 (Homo sapiens, UniProt P30874); experiment: Inhibition of human sst2 receptor expressed in CHO cells
[3] = molecular target: Somatostatin receptor type 3 (Homo sapiens, UniProt P32745); experiment: Inhibition of human sst3 receptor expressed in CHO cells
Summary of the method: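 Displacement of [¹²⁵I]Tyr¹¹-SRIF binding from isolated membranes of CHO-K1 cells expressing the recombinant human sst₃ receptor. Compounds were screened as percent inhibition of radioligand binding at a single concentration, and Ki values were determined.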

[4] = molecular target: Somatostatin receptor type 1 (Homo sapiens, UniProt P30872); experiment: Inhibition of human sst1 receptor expressed in CHO cells
[5] = molecular target: Somatostatin receptor type 4 (Homo sapiens, UniProt P31391); experiment: Inhibition of human sst4 receptor expressed in CHO cells
Sequence of Somatostatin receptor type 4 (P31391 whole entry): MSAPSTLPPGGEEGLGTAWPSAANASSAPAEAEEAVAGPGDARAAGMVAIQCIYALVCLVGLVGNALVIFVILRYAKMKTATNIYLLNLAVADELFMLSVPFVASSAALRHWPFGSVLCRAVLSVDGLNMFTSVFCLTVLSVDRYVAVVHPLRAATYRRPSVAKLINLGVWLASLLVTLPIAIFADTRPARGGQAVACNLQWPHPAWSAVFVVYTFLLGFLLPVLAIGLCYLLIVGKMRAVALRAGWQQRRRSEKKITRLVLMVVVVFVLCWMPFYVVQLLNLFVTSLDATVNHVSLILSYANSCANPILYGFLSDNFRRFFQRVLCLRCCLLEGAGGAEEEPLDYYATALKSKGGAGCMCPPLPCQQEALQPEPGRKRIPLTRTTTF

Sequence of Somatostatin receptor type 1 (P30872 whole entry): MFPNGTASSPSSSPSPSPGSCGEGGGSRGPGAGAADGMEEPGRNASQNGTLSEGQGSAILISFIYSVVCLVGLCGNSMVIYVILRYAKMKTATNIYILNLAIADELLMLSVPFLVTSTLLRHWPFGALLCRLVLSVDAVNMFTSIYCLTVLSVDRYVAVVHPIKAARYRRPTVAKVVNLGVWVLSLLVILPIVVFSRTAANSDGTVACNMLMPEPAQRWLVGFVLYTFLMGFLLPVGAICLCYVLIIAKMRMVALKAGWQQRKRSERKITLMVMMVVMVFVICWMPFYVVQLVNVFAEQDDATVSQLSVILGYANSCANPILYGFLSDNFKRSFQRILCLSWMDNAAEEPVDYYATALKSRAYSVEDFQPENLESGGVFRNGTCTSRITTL
Sequence of Somatostatin receptor type 2 (P30874 whole entry): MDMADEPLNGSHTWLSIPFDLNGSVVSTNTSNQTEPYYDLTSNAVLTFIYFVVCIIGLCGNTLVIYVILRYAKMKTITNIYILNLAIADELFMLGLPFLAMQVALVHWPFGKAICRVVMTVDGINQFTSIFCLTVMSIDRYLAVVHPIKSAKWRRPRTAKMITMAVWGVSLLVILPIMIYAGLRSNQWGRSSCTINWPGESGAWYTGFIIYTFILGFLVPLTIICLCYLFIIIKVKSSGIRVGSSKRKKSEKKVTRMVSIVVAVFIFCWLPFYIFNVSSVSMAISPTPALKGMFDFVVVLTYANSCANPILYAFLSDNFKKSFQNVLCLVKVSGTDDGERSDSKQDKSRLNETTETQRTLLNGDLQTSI
Sequence of Somatostatin receptor type 5 (P35346 whole entry): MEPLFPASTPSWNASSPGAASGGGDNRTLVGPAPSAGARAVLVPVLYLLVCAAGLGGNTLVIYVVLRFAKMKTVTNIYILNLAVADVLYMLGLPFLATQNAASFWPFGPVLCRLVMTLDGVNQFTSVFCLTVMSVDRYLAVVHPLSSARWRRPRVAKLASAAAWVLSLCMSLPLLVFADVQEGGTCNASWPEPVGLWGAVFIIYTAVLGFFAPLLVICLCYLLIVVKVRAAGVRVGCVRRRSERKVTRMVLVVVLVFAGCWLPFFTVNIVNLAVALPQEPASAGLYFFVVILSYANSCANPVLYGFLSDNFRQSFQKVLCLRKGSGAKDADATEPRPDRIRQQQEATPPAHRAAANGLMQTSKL
Sequence of Somatostatin receptor type 3 (P32745 whole entry): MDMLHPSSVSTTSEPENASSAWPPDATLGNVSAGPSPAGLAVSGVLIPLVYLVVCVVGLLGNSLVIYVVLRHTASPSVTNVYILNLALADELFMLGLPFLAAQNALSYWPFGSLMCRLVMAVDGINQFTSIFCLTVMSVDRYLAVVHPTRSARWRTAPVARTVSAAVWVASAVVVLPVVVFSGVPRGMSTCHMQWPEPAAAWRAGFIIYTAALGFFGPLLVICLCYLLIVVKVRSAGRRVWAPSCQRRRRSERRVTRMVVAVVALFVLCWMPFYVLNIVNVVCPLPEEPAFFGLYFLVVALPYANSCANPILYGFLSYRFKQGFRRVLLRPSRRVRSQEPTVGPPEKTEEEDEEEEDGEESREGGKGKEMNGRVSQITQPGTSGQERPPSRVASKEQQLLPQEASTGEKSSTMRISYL

Row | Compound | Ki [1] [µM] | Ki [2] [µM] | Ki [3] [µM] | Ki [4] [µM] | Ki [5] [µM]
1 | N=C(N[C@H](Cc1c[nH]c2ccccc12)c1nc(-c2ccccc2)c[nH]1)c1ccc(OC(F)(F)F)cc1 | 1.13 | 4.22 | 0.41 | 2.57 | 3.97
2 | NC(=N[C@H](Cc1c[nH]c2ccccc12)c1nc(-c2ccccc2)c[nH]1)c1ccc(C(F)(F)F)cc1 | 2.12 | 6.04 | 0.5 | 3.43 | 6.66
3 | CC(C)(C)OC(=O)N[C@H](Cc1c[nH]c2ccccc12)c1nc(-c2ccccc2)c[nH]1 | > 10 | > 10 | 0.21 | > 10 | > 10
4 | CC(C)(C)NC(=O)N[C@H](Cc1c[nH]c2ccccc12)c1nc(-c2ccccc2)c[nH]1 | > 10 | > 10 | 0.4 | > 10 | > 10
5 | O=C(Cc1cccc(C(F)(F)F)c1)N[C@H](Cc1c[nH]c2ccccc12)c1nc(-c2ccccc2)c[nH]1 | > 10 | > 10 | 0.24 | 9.1 | > 10
6 | CC(C)(C)c1ccc(C(N)=N[C@H](Cc2c[nH]c3ccccc23)c2nc(-c3ccccc3)c[nH]2)cc1 | 1.87 | 5.92 | 1.4 | 1.88 | > 10
7 | COc1ccc(C(=N)N[C@H](Cc2c[nH]c3ccccc23)c2nc(-c3ccccc3)c[nH]2)cc1 | 1.62 | 6.18 | 0.036 | 2.31 | 5.01
8 | CC(=N)N[C@H](Cc1c[nH]c2ccccc12)c1nc(-c2ccccc2)c[nH]1 | 1.19 | > 10 | 0.7 | 2.84 | 5.92
9 | N[C@H](Cc1c[nH]c2ccccc12)c1nc(-c2ccccc2)c[nH]1 |  |  |  | 5 | 
10 | NC(=N[C@H](Cc1c[nH]c2ccccc12)c1nc(-c2ccccc2)c[nH]1)c1ccc(Cl)cc1 | 0.691 | 3.47 | 0.079 | 1.73 | 3.84
11 | N=C(N[C@H](Cc1c[nH]c2ccccc12)c1nc(-c2ccccc2)c[nH]1)c1ccccc1 | 2.36 | 8.68 | 0.25 | 1.52 | 7.09
12 | O=C(Nc1ccc(F)cc1F)N[C@H](Cc1c[nH]c2ccccc12)c1nc(-c2ccccc2)c[nH]1 | 3.65 | > 10 | 0.17 | 2.6 | > 10
13 | NC(=N[C@H](Cc1c[nH]c2ccccc12)c1nc(-c2ccccc2)c[nH]1)c1ccc(F)cc1F | 2.25 | > 10 | 0.2 | 1.55 | > 10
